Reference: ChEMBL document CHEMBL1250542, “Synthesis and biological evaluation of a series of aromatic bisphosphonates” (Bioorg Med Chem, 2010)
Each block holds one molecule with its values, some of them ahead of it. Activity calls are given as the source filed them. The calls are words filed in the database; no cut-off is given here.

Tests used:
K562 [1] = experiment: Anticancer activity against human K562 cells assessed as inhibition of DNA synthesis by [3H]thymidine incorporation assay; type: functional, cell-based
Outline: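 [³H]thymidine (3.75 Ci/mmol in media) was added at 44 or 68 h. At 48 or 72 h, cells were harvested onto glass microfiber paper and incorporated label was scintillation counted. Proliferation is expressed as % of untreated cells, mean S.E., n = 4.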

[2] = biological target: T1, Farnesyl pyrophosphate synthase (Homo sapiens) (UniProt P14324); experiment: Inhibition of FDPS in human K562 cells assessed as reduction of Ras protein farnesylation after 48 hrs by Western blotting; type: cell-based
T1 sequence (whole entry): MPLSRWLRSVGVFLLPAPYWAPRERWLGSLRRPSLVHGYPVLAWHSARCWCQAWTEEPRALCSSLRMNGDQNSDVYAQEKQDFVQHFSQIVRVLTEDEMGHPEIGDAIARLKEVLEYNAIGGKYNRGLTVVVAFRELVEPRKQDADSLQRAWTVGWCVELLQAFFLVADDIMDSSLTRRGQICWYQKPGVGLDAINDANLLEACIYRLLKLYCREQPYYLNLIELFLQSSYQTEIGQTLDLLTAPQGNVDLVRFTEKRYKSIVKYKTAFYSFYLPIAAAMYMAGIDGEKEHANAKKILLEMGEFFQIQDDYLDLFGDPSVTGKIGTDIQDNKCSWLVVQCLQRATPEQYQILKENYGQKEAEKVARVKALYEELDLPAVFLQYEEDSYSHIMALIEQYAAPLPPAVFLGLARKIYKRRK
Outline: (§1)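 Prenylation in intact cells: K562 cells at 5 × 10⁵ cells/mL were incubated with compounds or lovastatin for 48 h, as a single-concentration screen or a concentration series. Lysates were made in 2% SDS/66 mM Tris and protein was measured by BCA. Samples were resolved on 12% and 15% gels, transferred to PVDF, and probed for pan-Ras, Rap1a or Rab6, with α-tubulin as reference. Detection was by ECL.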

K562 [3] = experiment: Inhibition of GGTase1 in human K562 cells assessed as reduction of Rap1a protein geranylgeranylation at 50 uM after 48 hrs by Western blotting; type: cell-based; outline: as §1
K562 [4] = experiment: Inhibition in human K562 cells assessed as reduction of RAB6 protein geranylgeranylation after 48 hrs by Western blotting
[5] = biological target: T2, Geranylgeranyl pyrophosphate synthase (Homo sapiens) (UniProt O95749); experiment: Inhibition of GST-tagged human recombinant GGDPS expressed in BL21 gold bacteria at 10 uM by liquid scintillation counting
T2 sequence (whole entry): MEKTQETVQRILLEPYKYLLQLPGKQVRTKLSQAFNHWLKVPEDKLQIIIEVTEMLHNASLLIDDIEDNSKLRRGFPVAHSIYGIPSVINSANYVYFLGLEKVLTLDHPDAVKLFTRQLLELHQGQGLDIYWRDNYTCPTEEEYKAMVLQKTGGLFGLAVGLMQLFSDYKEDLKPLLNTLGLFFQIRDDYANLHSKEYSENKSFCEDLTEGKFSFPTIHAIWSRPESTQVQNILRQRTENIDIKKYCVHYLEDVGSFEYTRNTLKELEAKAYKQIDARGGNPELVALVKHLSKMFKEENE
Outline: (§2)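 Purified recombinant human GGDPS in buffer containing 0.5 mM MgCl₂ and 0.5 mM ZnCl₂ was preincubated with compounds for 10 min. Reactions were started with ¹⁴C-IPP plus FPP and run for 1 h at 37 °C. Products were extracted into water-saturated butanol, washed twice with saturated water, and counted by liquid scintillation. Data are from a single-concentration screen and concentration–response curves with IC₅₀ extrapolated, mean SD, n = 2.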

[6] = biological target: T3, Geranylgeranyl pyrophosphate synthase (Homo sapiens, UniProt O95749); experiment: Inhibition of GST-tagged human recombinant GGDPS expressed in BL21 gold bacteria by liquid scintillation counting; outline: as §2
T3 sequence (O95749 whole entry): T2 sequence (whole entry)

K562 [7] = experiment: Inhibition of GGTase1 in human K562 cells assessed as reduction of Rap1a protein geranylgeranylation at 12.5 uM after 48 hrs by Western blotting; type: cell-based; outline: as §1
[8] = biological target: T2, Geranylgeranyl pyrophosphate synthase (Homo sapiens); experiment: Inhibition of GGDPS in human K562 cells assessed as reduction Rap1a protein geranylgeranylation after 48 hrs by Western blotting in presence GGPP; type: cell-based
Outline: (§3)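 Add-back assay: K562 cells at 5 × 10⁵ cells/mL were exposed for 48 h to compounds, or to lovastatin, with or without exogenous mevalonate, FPP or GGPP. Lysates were made in 2% SDS/66 mM Tris and protein was measured by BCA. Samples were run on 12% and 15% SDS gels, transferred to PVDF, and immunoblotted for pan-Ras, Rap1a or Rab6, with α-tubulin as reference. Detection was by ECL.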

[9] = biological target: T2, Geranylgeranyl pyrophosphate synthase (Homo sapiens); experiment: Inhibition of GGDPS in human K562 cells assessed as reduction Rab6 protein geranylgeranylation after 48 hrs by Western blotting in presence GGPP; type: cell-based; outline: as §3
[10] = biological target: T1, Farnesyl pyrophosphate synthase (Homo sapiens); experiment: Inhibition of FDPS in human K562 cells assessed as reduction Ras protein farnesylation after 48 hrs by Western blotting in presence of mevalonate and FPP; type: cell-based; outline: as §3
K562 [11] = experiment: Inhibition of GGTase1 in human K562 cells assessed as reduction of Rap1a protein geranylgeranylation after 48 hrs by Western blotting; type: cell-based; outline: as §1

Structure (SMILES): CC(C)=CCC/C(C)=C/CC(Cc1cccc(CC=C(C)C)c1)(P(=O)(O)O)P(=O)(O)O
inhibition (K562 [1]): Active
inhibition [2]: inactive
inhibition (K562 [3]): Active
inhibition (K562 [4]): Active
inhibition activity call (active/not active) [5]: Active
IC50 [6]: 250 nM
Activity (K562 [7]): Active
inhibition [8]: inactive
inhibition [9]: inactive
inhibition [10]: Active

Structure (SMILES): CC[C@H](C)C(=O)O[C@H]1C[C@@H](C)C=C2C=C[C@H](C)[C@H](CC[C@@H]3C[C@@H](O)CC(=O)O3)[C@H]21
inhibition (K562 [11]): Active
inhibition [10]: inactive

Structure (SMILES): CC(C)=CCC/C(C)=C/CC(Cc1ccc(CC=C(C)C)cc1)(P(=O)(O)O)P(=O)(O)O
inhibition (K562 [1]): Active
inhibition [2]: inactive
inhibition (K562 [3]): Active
inhibition (K562 [4]): Active
inhibition activity call (active/not active) [5]: Active
IC50 [6]: 800 nM
inhibition [8]: inactive
inhibition [9]: inactive
inhibition [10]: Active

Structure (SMILES): CC(C)=CCc1cccc(CC(P(=O)(O)O)P(=O)(O)O)c1
inhibition activity call (active/not active) [5]: inactive

Structure (SMILES): CC(C)=CCc1ccc(CC(P(=O)(O)O)P(=O)(O)O)cc1
inhibition activity call (active/not active) [5]: inactive

Structure (SMILES): CC(C)=CCC/C(C)=C/CC(Cc1ccccc1)(P(=O)(O)O)P(=O)(O)O
inhibition activity call (active/not active) [5]: Active

Continued, values first:

inhibition activity call (active/not active) [5]: inactive
Structure (SMILES): O=P(O)(O)C(Cc1ccccc1)P(=O)(O)O

inhibition activity call (active/not active) [5]: Active
Structure (SMILES): CC(C)=CCC/C(C)=C/CC(Cc1cccnc1)(P(=O)(O)O)P(=O)(O)O
